One compound from ChEMBL document CHEMBL2429803, “Animal toxicity of hairpin pyrrole-imidazole polyamides varies with the turn unit” (J Med Chem, 2013) can be followed below.

Data set [1] has as its system Mus musculus. Briefly: Acute toxicity in C57BL/6J mouse assessed as moderate atypical tubular regeneration in kidney at 3 mg/kg, sc after 9 days. More on the design: dose 3 mg/kg, route subcutaneous. Type of data set: organism-based. To be noted: in vivo, 216 h. The gist of the method:
(§1)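 Male C57BL/6J mice, 8 weeks old, received a single sc dose (1, 3 or 10 mg/kg in 25% DMSO/saline, n = 4 per group) and were sacrificed after 9 days. Two representative animals per group were fixed in 10% formalin. Cecum, duodenum, heart, ileum, kidney, liver, lung, pancreas, spleen and stomach were examined blind by a veterinary pathologist and lesions graded mild, moderate or severe.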

In data set [2] the test system is Mus musculus. Briefly: Acute toxicity in C57BL/6J mouse assessed as mild lymphoid apoptosis in white pulp of spleen at 10 mg/kg, sc after 9 days. To be noted: in vivo, 216 h. More on the design: dose 10 mg/kg, route subcutaneous. Type of data set: organism-based. Put shortly:
as §1

Data set [3] relates to Mus musculus. As to the kind of experiment: Acute toxicity in C57BL/6J mouse assessed as diffuse hepatocellular necrosis and apoptosis at 10 mg/kg, sc after 9 days. The note with it: in vivo, 216 h.
The nature of data set [4]: Metabolic stability in human liver microsomes after 1 hr by LC/MS/MS analysis in presence of NADPH. Type of data set: ADME, Microsome. The note with it: read-out: Stability. The gist of the method:
(§2)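 Compound incubated at 37 °C for 60 min with 1 mg/mL human or mouse liver microsomes in 100 mM KH2PO4, 3 mM MgCl2, pH 7.4, with 2 mM NADPH or without it. Stopped with ice-cold methanol, then precipitate removed. Analyzed by LC/MS/MS as % remaining versus time zero. Duplicates.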
(In general: Microsomes from liver hold many membrane-bound enzymes, among them those of drug oxidation.)

For data set [5], the system named is Mus musculus. Briefly: Toxicity in C57BL/6J mouse assessed as mild multifocal hepatocellular necrosis and apoptosis in liver at 1 mg/kg, sc administered every 3 days for a cycle of 3 injections measured 2 days post last injection. Type of data set: organism-based. More on the design: dose 1 mg/kg, route subcutaneous. To be noted: in vivo, 48 h. Put shortly: (§3)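 Male C57BL/6J mice, 8 weeks old, given 1 mg/kg sc every 3 days for three injections and sacrificed 2 days after the last one. Two mice per group fixed in 10% formalin. A veterinary pathologist, blinded, examined cecum, duodenum, heart, ileum, kidney, liver, lung, pancreas, spleen and stomach. Lesions graded mild, moderate or severe.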

The subject of data set [6] is Mus musculus. As to the kind of experiment: Acute toxicity in C57BL/6J mouse assessed as lesions in pancreas at 1 to 10 mg/kg, sc after 9 days. The note with it: in vivo, 216 h. Type of data set: organism-based. More on the design: dose 1-10 mg/kg, route subcutaneous. The gist of the method: as §1
Data set [7] has as its system Mus musculus. Briefly: Acute toxicity in C57BL/6J mouse assessed as lesions in lungs at 1 to 10 mg/kg, sc after 9 days. Type of data set: organism-based. More on the design: dose 1-10 mg/kg, route subcutaneous. To be noted: in vivo, 216 h. The gist of the method: as §1
The test system of data set [8] is Mus musculus. Briefly: Acute toxicity in C57BL/6J mouse assessed as lesions in heart at 1 to 10 mg/kg, sc after 9 days. Type of data set: organism-based. Also noted: dose 1-10 mg/kg, route subcutaneous. The note with it: in vivo, 216 h. Put shortly:
as §1

Data set [9] has as its system Mus musculus. As to the kind of experiment: Acute toxicity in C57BL/6J mouse assessed as lesions in stomach at 1 to 10 mg/kg, sc after 9 days. Type of data set: organism-based. More on the design: dose 1-10 mg/kg, route subcutaneous. The note with it: in vivo, 216 h. Put shortly: as §1
In data set [10] the test system is Mus musculus. As to the kind of experiment: Acute toxicity in C57BL/6J mouse assessed as weight loss at 10 mg/kg, sc after 9 days. Type of data set: organism-based. More on the design: dose 10 mg/kg, route subcutaneous. To be noted: in vivo, 216 h. The gist of the method: (§4)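 Male C57BL/6J mice, 8 weeks old, were acclimated 3 days and then given a single sc injection of 1, 3 or 10 mg/kg in 25% DMSO/saline vehicle (up to 200 μL), n = 4 per group. Weight, behaviour and appearance were monitored daily for 9 days before sacrifice. The humane end point was visible duress or weight loss over 15% of the original.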

Data set [11] in a line: Metabolic stability in mouse liver microsomes after 1 hr by LC/MS/MS analysis. The note with it: read-out: Stability. Type of data set: ADME, Microsome. The gist of the method:
as §2

Data set [12] concerns Mus musculus. As to the kind of experiment: Acute toxicity in C57BL/6J mouse assessed as diffuse hepatocellular necrosis and apoptosis at 10 mg/kg, sc after 9 days. Type of data set: organism-based. Also noted: dose 10 mg/kg, route subcutaneous. The note with it: in vivo, 216 h. Put shortly:
as §1

Data set [13] can be described thus: Metabolic stability in human liver microsomes after 1 hr by LC/MS/MS analysis. To be noted: read-out: Stability. Type of data set: ADME, Microsome. Put shortly: as §2
For data set [14], the system named is Mus musculus. Briefly: Acute toxicity in C57BL/6J mouse assessed as tubular epithelial necrosis and apoptosis in kidney at 3 mg/kg, sc after 9 days. Type of data set: organism-based. More on the design: dose 3 mg/kg, route subcutaneous. To be noted: in vivo, 216 h. Put shortly: as §1
Data set [15] relates to Mus musculus. Briefly: Toxicity in C57BL/6J mouse assessed as mild tubular attenuation in kidney at 1 mg/kg, sc administered every 3 days for a cycle of 3 injections measured 2 days post last injection. Type of data set: organism-based. Also noted: dose 1 mg/kg, route subcutaneous. To be noted: in vivo, 48 h. Put shortly: as §3
Data set [16] deals with Mus musculus. As to the kind of experiment: Toxicity in C57BL/6J mouse assessed as epithelial necrosis and apoptosis in kidney at 1 mg/kg, sc administered every 3 days for a cycle of 3 injections measured 2 days post last injection. Type of data set: organism-based. More on the design: dose 1 mg/kg, route subcutaneous. The note with it: in vivo, 48 h. Put shortly: as §3

The subject of data set [17] is Mus musculus. As to the kind of experiment: Acute toxicity in C57BL/6J mouse assessed as acute morbidity at 10 mg/kg, sc after 9 days. To be noted: in vivo, 216 h. Type of data set: organism-based. Also noted: dose 10 mg/kg, route subcutaneous. Put shortly: as §4
Data set [18] has as its system Mus musculus. Briefly: Acute toxicity in C57BL/6J mouse assessed as lesions in GI tract at 1 to 10 mg/kg, sc after 9 days. More on the design: dose 1-10 mg/kg, route subcutaneous. Type of data set: organism-based, Gastrointestinal tract. The note with it: in vivo, 216 h. Put shortly:
as §1

A short description of data set [19]: Metabolic stability in mouse liver microsomes after 1 hr by LC/MS/MS analysis in presence of NADPH. The note with it: read-out: Stability. Type of data set: ADME, Microsome. Put shortly: as §2
In data set [20] the test system is Mus musculus. Briefly: Toxicity in C57BL/6J mouse assessed as morbidity at 1 mg/kg, sc administered every 3 days for a cycle of 3 injections. To be noted: in vivo, 72 h. Type of data set: organism-based. More on the design: dose 1 mg/kg, route subcutaneous. The gist of the method:
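Male C57BL/6J mice, 3 per group, given 1 mg/kg sc every 3 days. Weight recorded on injection days. Watched for signs of duress. Humane end point was visible duress or weight loss over 15% of starting body weight.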

For data set [21], the system named is Mus musculus. As to the kind of experiment: Toxicity in C57BL/6J mouse assessed as karyomegaly in kidney at 1 mg/kg, sc administered every 3 days for a cycle of 3 injections measured 2 days post last injection. Type of data set: organism-based. More on the design: dose 1 mg/kg, route subcutaneous. To be noted: in vivo, 48 h. Put shortly:
as §3

For data set [22], the system named is Mus musculus. As to the kind of experiment: Toxicity in C57BL/6J mouse assessed as weight loss at 1 mg/kg, sc administered every 3 days for a cycle of 3 injections. Type of data set: organism-based. More on the design: dose 1 mg/kg, route subcutaneous. To be noted: in vivo, 72 h. The gist of the method:
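8-week-old male C57BL/6J mice, acclimated 3 days, groups of three, dosed sc in 25% DMSO/saline vehicle once every 3 days, sacrificed 2 days after the last injection. Body weight recorded on injection days and at end point; humane end point set at visible duress or >15% loss of original body weight.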

As for `CN(CCCNC(=O)c1cccc(C(=O)O)c1)CCCNC(=O)c1cc(NC(=O)c2cc(NC(=O)c3cc(NC(=O)c4nc(NC(=O)C[C@@H](N)CNC(=O)c5cc(NC(=O)c6cc(NC(=O)c7cc(NC(=O)c8nccn8C)cn7C)cn6C)cn5C)cn4C)cn3C)cn2C)cn1C`, the Activity entry with Mus musculus [1] is given as “Toxic”; with Mus musculus [2] it was “Toxic”; in the data set with Mus musculus [3], “Toxic”; in the data set on Mus musculus [5] it was “Toxic”; with Mus musculus [6] it was “Non-toxic”; in the data set with Mus musculus [7] it was “Non-toxic”. The Activity result in the data set on Mus musculus [8] is “Non-toxic”; in the data set with Mus musculus [9], “Non-toxic”; in the data set with Mus musculus [10], “Toxic”; in the data set on Mus musculus [12], “Toxic”; in the data set on Mus musculus [14], “Toxic”; with Mus musculus [15] it was “Toxic”. In addition, the Activity entry in the data set on Mus musculus [16] is “Toxic”; in the data set with Mus musculus [17], “Toxic”; with Mus musculus [18], “Non-toxic”; with Mus musculus [20], “Non-toxic”; with Mus musculus [21] it was “Toxic”; in the data set with Mus musculus [22], “Non-toxic”. In addition, the remaining at 1 h in data set [4], in data set [11], in [13] and in data set [19] was > 90% each time.
